Data on one compound can be found in ChEMBL document CHEMBL4765333, “Novel NO-releasing scopoletin derivatives induce cell death via mitochondrial apoptosis pathway and cell cycle arrest” (Eur J Med Chem, 2020).

Calls of active or inactive are those of the source. The rule behind the calls is not given here.

Series [1] concerns MDA-MB-231. The experiment in a line: Inhibition of colony formation in human MDA-MB-231 cells assessed as fewer and smaller colonies at 0.5 to 1 uM incubated for 24 hrs followed by culturing in fresh medium for 10 days by crystal violet staining based assay. It counts as functional, cell-based. Particulars: dose 0.5-1 µM. The gist of the method:
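MDA-MB-231 seeded at 1.5×10^3 cells/well, 24 h attachment, then 24 h exposure to compound (0.25, 0.5, 1 µM) or DMSO; fresh medium for a further 10 days. Fixed in 4% paraformaldehyde 0.5 h at 4°C, crystal violet stained, dye dissolved in DMSO and absorbance read at 590 nm; performed three times.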

Series [2] relates to MCF7. The experiment in a line: Antiproliferative activity against human MCF7 cells assessed as inhibition of cell growth rate at 10 uM measured after 48 hrs by MTT assay. The format is functional. The gist of the method:
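MCF-7 cells in DMEM with 10% FBS exposed to a single 10 µM concentration for 48 h. Read-out by MTT (0.5 mg/ml, 4 h, DMSO dissolution, A570). Inhibition rate given versus untreated control as mean ± SD, n = 3.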
(Tetrazolium assays rely on reduction of a dye to a coloured formazan, in cell work by metabolically active cells.)

In series [3] the test system is A549. The series is described as follows: Anticancer activity against human A549 cells assessed as inhibition of cell proliferation measured after 48 hrs by MTT assay. It counts as functional, cell-based. Particulars: A549, 48 h. Summed up: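 Cells seeded at ~5,000/well, grown 24 h to partial monolayer, then exposed 48 h at 37°C, 5% CO2 to 0.5, 1, 2, 4, 10 and 20 µM (DMSO ≤0.1%). MTT final 0.5 mg/ml for 4 h, formazan dissolved in DMSO, A570. Survival expressed as % of untreated control; IC50 from dose-response curves; three independent experiments.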

Series [4] relates to L02. The experiment in a line: Cytotoxicity against human L02 cells assessed as reduction in cell viability measured after 48 hrs by MTT assay. The format is cell-based. Particulars: L02, 48 h. The gist of the method: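 Cells seeded at ~5,000/well, grown 24 h to partial monolayer, then exposed 48 h at 37°C, 5% CO2 to 0.5, 1, 2, 4, 10 and 20 µM (DMSO ≤0.1%). MTT final 0.5 mg/ml for 4 h, formazan dissolved in DMSO, A570. Survival expressed as % of untreated control; IC50 from dose-response curves; three independent experiments. MDA-MB-231, MCF-7, HepG2 in DMEM; A549 and LO-2 in RPMI-1640; 10% FBS.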

In series [5] the test system is MDA-MB-231. The experiment in a line: Antiproliferative activity in human MDA-MB-231 cells assessed as inhibition of cell viability at 1.5 to 3 uM pretreated with 10 uM necroptosis inhibitor, necrostatin-1 followed by addition of compound and measured after 48 hrs by MTT assay. The format is functional, cell-based. Particulars: dose 1.5-3 µM. Summed up: (§1)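 MDA-MB-231 cells pretreated 1 h with necrostatin-1 (10 µM) or Z-VAD-FMK (20 µM), then exposed to compound at 1.5, 2 and 3 µM for another 48 h. Inhibition rates by MTT; inhibitors alone also tested 48 h for viability. Mean ± SD, n = 3.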

In series [6] the test system is MDA-MB-231. The experiment in a line: Antiproliferative activity in human MDA-MB-231 cells assessed as inhibition of cell viability at 1.5 to 3 uM pretreated with 20 uM apoptosis inhibitor, Z-VAD-FMK followed by addition of compound and measured after 48 hrs by MTT assay. The format is functional, cell-based. Particulars: dose 1.5-3 µM. Summed up: as §1
Series [7] has as its system MDA-MB-231. The experiment in a line: Induction of apoptosis in human MDA-MB-231 cells assessed as early apoptotic cells at 1 uM after 24 hrs by Annexin V/propidium iodide based flow cytometric analysis (reference value: 0.94%). The format is functional. Summed up:
(§2)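 MDA-MB-231 cells (2×10^5/well) attached 24 h, then treated 24 h with 1, 1.5, 2 or 3 µM, DMSO as control. Cells harvested, PBS-washed, resuspended in binding buffer, stained with Annexin V and PI for 30 min at 37°C in the dark, and analysed by flow cytometry for quadrant percentages; three experiments.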

For series [8], the system named is MDA-MB-231. The experiment in a line: Induction of apoptosis in human MDA-MB-231 cells assessed as necrotic cells at 1.5 uM after 24 hrs by Annexin V/propidium iodide based flow cytometric analysis (reference value: 0.019%). The format is functional. The gist of the method: as §2
In general terms: In flow cytometry, cells or beads pass a laser one at a time.

Series [9] deals with MDA-MB-231. The experiment in a line: Induction of apoptosis in human MDA-MB-231 cells assessed as necrotic cells at 3 uM after 24 hrs by Annexin V/propidium iodide based flow cytometric analysis (reference value: 0.019%). It counts as functional. The gist of the method: as §2
For series [10], the system named is MDA-MB-231. The experiment in a line: Induction of apoptosis in human MDA-MB-231 cells assessed as viable cells at 3 uM after 24 hrs by Annexin V/propidium iodide based flow cytometric analysis (reference value: 99%). The format is functional. Particulars: read-out: Activity. The gist of the method: as §2
In series [11] the test system is MDA-MB-231. The experiment in a line: Induction of apoptosis in human MDA-MB-231 cells assessed as up-regulation of Bad expression at 1.5 to 6 uM measured after 8 hrs by Western blot analysis. Particulars: dose 1.5-6 µM. The format is functional, cell-based. The gist of the method:
(§3)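 MDA-MB-231 cells (8×10^5 per 60 mm dish) attached 24 h, then exposed 8 h to 1.5, 3 or 6 µM, DMSO as control. Lysates quantified by BCA; 30 µg protein run on 4–20% SDS-PAGE, transferred to PVDF, probed for Bcl-2, Bax, Bad, cleaved caspase-9, cleaved caspase-3 and PARP, with ECL detection. Densitometric relative levels; three experiments.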

In series [12] the test system is MDA-MB-231. The series is described as follows: Induction of apoptosis in human MDA-MB-231 cells assessed as increase in cleaved caspase-9 protein expression incubated for 8 hrs by Western blot analysis. The format is functional, cell-based. Particulars: dose 1.5-6 µM. Summed up: as §3
For series [13], the system named is MDA-MB-231. The experiment in a line: Induction of cell cycle arrest in human MDA-MB-231 cells assessed as accumulation at G2/M phase at 2 uM measured after 24 hrs by propidium iodide staining based flow cytometric method (reference value: 18.55%). It counts as functional.
The subject of series [14] is MDA-MB-231. The experiment in a line: Induction of cell cycle arrest in human MDA-MB-231 cells assessed as accumulation at G0/G1 phase at 1 uM measured after 24 hrs by propidium iodide staining based flow cytometric method (reference value: 45.71%). The format is functional.
Series [15] has as its system MDA-MB-231. The series is described as follows: Induction of cell cycle arrest in human MDA-MB-231 cells assessed as accumulation at S phase at 1.5 uM measured after 24 hrs by propidium iodide staining based flow cytometric method (reference value: 36.25%). The format is functional.
Series [16] is described as follows: Prodrug release in human MDA-MB-231 cells assessed as increase in intracellular NO level at 25 uM measured after 2.5 hrs by total nitric oxide assay. Particulars: mda-mb-23, 2.5 h. It counts as ADME, cell-based. The gist of the method: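 MDA-MB-231 (2×10^5 cells/well) cultured 24 h, then treated 2.5 h with compound at 25 µM or DMSO. Cells harvested, lysed in nitric oxide assay buffer 1 h on ice; lysate NO quantified with a total nitric oxide assay kit. Mean ± SD, n = 3.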

In series [17] the test system is MDA-MB-23. The series is described as follows: Induction of mitochondrial membrane potential depolarization in human MDA-MB-231 cells incubated for 18 hrs by JC-1 staining based flow cytometry. Particulars: dose 1-2 µM. It counts as functional, cell-based.
The nature of series [18]: Induction of intracellular reactive oxygen species generation in human MDA-MB-231 cells assessed as proportion of FL1-H positive cells at 2 uM pretreated with ROS scavenger, NAC for 2 hrs prior to incubation with compound and measured after 24 hrs by DCFH-DA staining based flow cytometry analysis (reference value: 47.8%). The format is functional, MDA-MB-23. Summed up: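 MDA-MB-231 seeded at 2×10^5 cells/well, grown 24 h, pretreated with NAC (2.5 mM) for 2 h, then given 2 µM compound for 24 h. Cells loaded with DCFH-DA 30 min at 37°C in the dark, washed in PBS, resuspended in serum-free medium and read by flow cytometry; three independent experiments.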

As to `COc1cc2cc(N)c(=O)oc2cc1OCCCOc1no[n+]([O-])c1S(=O)(=O)c1ccccc1`, in series [1], the inhibition entry is “Active”. Besides, the inhibition at 10 µM in [2] turned out to be 91.5%. Moreover, the figures for the IC50 in series [3] and in [4] were 4.18 µM and 9.16 µM, respectively. In addition, the result in [5] and in series [6] was inactive. The Activity is 3.75% in series [7]; 0.31% in series [8]; 0.31% in series [9]; “Dose-dependent effect” in series [12]; 40.29% in series [13]; 43.06% in series [14]. Further, the Activity in series [15] was 22.92%; in [17], “Dose-dependent effect”; in series [18], 51%. The viability at 3 µM in series [10] was 65.6%. In addition, in series [11], the outcome was Active. The Drug metabolism entry in series [16] was “Metabolite_Detected”.

In general, inhibition refers to the percentage by which the read-out fell short of the control. The term IC50 denotes the point on the concentration scale where inhibition reaches its midpoint.
